# Test results taken from ChEMBL document CHEMBL1821582, “SAR analysis of innovative selective small molecule antagonists of sphingosine-1-phosphate 4 (S1P₄) receptor” (Bioorg Med Chem Lett, 2011).
# pIC50: −log10 of the molar value. Active and inactive are the calls of the source. The rule behind the calls is not given here.
# How the values were obtained:
# [1] = target: T1, Sphingosine 1-phosphate receptor 4 (Homo sapiens, UniProt O95977); test: Antagonist activity at human S1P4 receptor expressed in EDG6-bla U2OS cells coexpressing human endothelial differentiation gene 6 linked to GAL4-VP16 assessed as beta-lactamase expression by FRET assay; assay type: functional, cell-based
# T1 sequence (O95977 whole entry): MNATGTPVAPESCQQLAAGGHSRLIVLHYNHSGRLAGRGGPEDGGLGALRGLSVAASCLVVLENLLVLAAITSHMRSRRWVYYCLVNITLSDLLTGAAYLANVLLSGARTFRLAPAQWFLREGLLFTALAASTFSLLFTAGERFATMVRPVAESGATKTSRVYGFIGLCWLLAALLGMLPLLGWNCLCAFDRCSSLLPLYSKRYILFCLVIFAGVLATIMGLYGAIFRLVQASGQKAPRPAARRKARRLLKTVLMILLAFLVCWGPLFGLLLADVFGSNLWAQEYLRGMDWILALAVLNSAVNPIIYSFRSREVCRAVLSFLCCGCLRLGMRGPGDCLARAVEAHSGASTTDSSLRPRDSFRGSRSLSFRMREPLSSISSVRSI
# Method in brief: (§1)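 Human EDG6 (S1P4) Tango assay in U2OS cells: the receptor is fused via a TEV protease site to a GAL4-VP16 transcription factor, with a co-expressed beta-arrestin/TEV protease fusion. Read-out is a beta-lactamase reporter driven by a UAS response element. Compounds were tested up to 25 μM, with percentage inhibition at 25 μM; values are the mean of n = 3 determinations.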
# [2] = target: T2, Sphingosine 1-phosphate receptor 1 (Homo sapiens, UniProt P21453); test: Antagonist activity at S1P1 receptor upto 25 uM; assay type: functional
# T2 sequence (P21453 whole entry): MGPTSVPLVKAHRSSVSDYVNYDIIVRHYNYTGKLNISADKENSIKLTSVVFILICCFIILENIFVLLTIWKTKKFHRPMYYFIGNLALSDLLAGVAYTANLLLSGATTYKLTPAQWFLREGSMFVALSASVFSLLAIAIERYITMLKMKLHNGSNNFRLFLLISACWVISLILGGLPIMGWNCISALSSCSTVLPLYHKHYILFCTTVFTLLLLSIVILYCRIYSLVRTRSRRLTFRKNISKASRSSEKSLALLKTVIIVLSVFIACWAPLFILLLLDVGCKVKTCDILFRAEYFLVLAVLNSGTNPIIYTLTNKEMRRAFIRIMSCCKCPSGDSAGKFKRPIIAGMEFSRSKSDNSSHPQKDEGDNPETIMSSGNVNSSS
# [3] = target: T3, Sphingosine 1-phosphate receptor 2 (Homo sapiens, UniProt O95136); test: Antagonist activity at S1P2 receptor; assay type: functional
# T3 sequence (O95136 whole entry): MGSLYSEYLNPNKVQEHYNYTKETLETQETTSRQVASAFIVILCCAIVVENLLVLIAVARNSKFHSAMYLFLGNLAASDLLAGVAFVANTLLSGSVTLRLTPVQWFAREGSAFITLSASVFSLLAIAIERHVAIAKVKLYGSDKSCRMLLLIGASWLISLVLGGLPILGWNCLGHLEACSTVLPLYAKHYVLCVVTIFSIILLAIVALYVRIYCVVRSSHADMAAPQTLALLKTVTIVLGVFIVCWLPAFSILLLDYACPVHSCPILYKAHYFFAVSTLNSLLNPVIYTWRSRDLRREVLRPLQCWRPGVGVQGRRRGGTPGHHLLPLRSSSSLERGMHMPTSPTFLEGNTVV
# [4] = target: T3, Sphingosine 1-phosphate receptor 2; test: Inhibition of S1P2 receptor; details: concentration not given here
# [5] = target: T4, Sphingosine 1-phosphate receptor 3 (Homo sapiens, UniProt Q99500); test: Inhibition of S1P3 receptor at 25 uM
# T4 sequence (Q99500 whole entry): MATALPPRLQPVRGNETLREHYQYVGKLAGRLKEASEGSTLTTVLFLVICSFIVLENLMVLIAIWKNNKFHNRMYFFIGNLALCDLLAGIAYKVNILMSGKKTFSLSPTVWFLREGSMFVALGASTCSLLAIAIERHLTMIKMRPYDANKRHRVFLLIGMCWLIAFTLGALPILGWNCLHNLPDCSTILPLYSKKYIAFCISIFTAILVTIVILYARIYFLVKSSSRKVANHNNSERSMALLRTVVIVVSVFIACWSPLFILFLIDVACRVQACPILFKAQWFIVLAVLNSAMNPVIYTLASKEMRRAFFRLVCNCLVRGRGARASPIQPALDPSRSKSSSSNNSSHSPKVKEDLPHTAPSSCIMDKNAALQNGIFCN
# [6] = target: T5, Sphingosine 1-phosphate receptor 5 (Homo sapiens, UniProt Q9H228); test: Inhibition of S1P5 receptor at 25 uM
# T5 sequence (Q9H228 whole entry): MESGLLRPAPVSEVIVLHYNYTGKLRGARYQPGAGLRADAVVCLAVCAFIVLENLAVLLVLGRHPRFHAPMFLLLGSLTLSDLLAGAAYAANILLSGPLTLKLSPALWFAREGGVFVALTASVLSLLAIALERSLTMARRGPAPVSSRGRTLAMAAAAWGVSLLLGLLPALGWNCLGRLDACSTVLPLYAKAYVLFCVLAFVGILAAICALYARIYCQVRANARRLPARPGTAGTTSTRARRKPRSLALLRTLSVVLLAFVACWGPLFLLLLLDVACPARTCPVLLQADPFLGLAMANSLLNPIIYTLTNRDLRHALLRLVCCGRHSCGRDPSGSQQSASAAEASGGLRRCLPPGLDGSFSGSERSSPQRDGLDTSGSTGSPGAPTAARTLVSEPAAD
# [7] = target: T2, Sphingosine 1-phosphate receptor 1; test: Inhibition of S1P1 receptor at 25 uM
# [8] = target: T3, Sphingosine 1-phosphate receptor 2; test: Inhibition of S1P2 receptor at 25 uM
# [9] = target: T6, Sphingosine 1-phosphate receptor 4 (Homo sapiens) (UniProt O95977); test: Antagonist activity at human S1P4 receptor expressed in EDG6-bla U2OS cells coexpressing human endothelial differentiation gene 6 linked to GAL4-VP16 assessed as beta-lactamase expression at 25 uM by FRET assay; assay type: functional, cell-based; method in brief: as §1
# T6 sequence (whole entry): T1 sequence (O95977 whole entry)
# [10] = target: T2, Sphingosine 1-phosphate receptor 1; test: Antagonist activity at S1P1 receptor; assay type: functional
# [11] = target: T4, Sphingosine 1-phosphate receptor 3; test: Antagonist activity at S1P3 receptor; assay type: functional
# [12] = target: T5, Sphingosine 1-phosphate receptor 5; test: Antagonist activity at S1P5 receptor; assay type: functional
structure (smiles),measurement,setting,value
Cc1ccc(C)c(-c2ccc(C(=O)Nc3c(C)cccc3C)s2)c1,pIC50,[1],7.23
same,Activity,[2],inactive
same,pIC50,[3],5.96
same,inhibition,[4],40%
same,inhibition,[5],35%
same,inhibition,[6],30%
Cc1ccc(C)c(-c2cc(C(=O)Nc3c(C)cccc3C)co2)c1,pIC50,[1],6.63
Cc1ccc(C)c(-c2cc(C(=O)Nc3c(C)cccc3C)ccc2C)c1,pIC50,[1],5.62
Cc1ccc(C)c(-c2cccc(C(=O)Nc3c(C)cccc3C)c2)c1,inhibition,[7],30%
same,pIC50,[1],7.12
same,inhibition,[5],40%
same,inhibition,[6],40%
same,inhibition,[8],25%
Cc1ccc(C)c(-c2cc(C)c(C(=O)Nc3c(C)cccc3C)o2)c1,pIC50,[1],6.76
Cc1cccc(C)c1NCc1ccc(-c2cc(Cl)ccc2Cl)o1,Activity,[9],inactive
Cc1ccc(C)c(-c2oc(C(=O)Nc3c(C)cccc3C)cc2C)c1,pIC50,[1],6.04
CCc1cccc(C)c1NC(=O)c1nnc(-c2cc(Cl)ccc2Cl)o1,Activity,[9],inactive
Cc1cccc(C)c1NC(=O)c1ccc(-c2cc(Cl)ccc2Cl)o1,pIC50,[10],< 4.70
same,pIC50,[11],< 4.70
Cc1ccc(C)c(-c2ccc(C(=O)Nc3c(C)cccc3C)o2)c1,pIC50,[10],< 4.70
same,pIC50,[11],< 4.70
same,pIC50,[12],< 4.70
Cc1cccc(C)c1NC(=O)c1cccc(-c2cc(Cl)ccc2Cl)n1,Activity,[9],inactive
Cc1ccc(C)c(-c2coc(C(=O)Nc3c(C)cccc3C)c2)c1,pIC50,[1],6.68
Cc1ccc(C)c(-c2ccc(C(=O)Nc3c(C)cccc3C)n2C)c1,pIC50,[1],5.20
